Columns and labels:
Format in all cases: functional
HL-60 [1] = experiment: Induction of cell differentiation in human HL60 cells assessed as alpha naphthyl esterase activity at 0.0001 uM after 4 days
In short: (§1)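 HL-60 cells in RPMI 1640 with 5% heat-inactivated calf serum at 37° under 5% CO2. Log-phase cells diluted to 1.2×10^5 cells/ml and preincubated 18 h, then samples added in DMSO (final 0.1%, DMSO controls). Cells scored after 4 days.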

HL-60 [2] = experiment: Induction of cell differentiation in human HL60 cells assessed as alpha naphthyl esterase activity at 0.001 uM after 4 days; in short: as §1
HL-60 [3] = experiment: Induction of cell differentiation in human HL60 cells assessed as alpha naphthyl esterase activity at 0.01 uM after 4 days; in short: as §1
HL-60 [4] = experiment: Induction of cell differentiation in human HL60 cells assessed as alpha naphthyl esterase activity at 0.1 uM after 4 days; in short: as §1
HL-60 [5] = experiment: Induction of cell differentiation in human HL60 cells assessed as alpha naphthyl esterase activity at 1 uM after 4 days; in short: as §1
HL-60 [6] = experiment: Induction of terminal cell differentiation in human HL60 cells at 0.0001 uM after 4 days by NBT reduction assay
In short: (§2)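 Log-phase HL-60 cells (RPMI 1640, 5% heat-inactivated calf serum, 37°, 5% CO2) were diluted to 1.2×10^5 cells/ml, preincubated 18 h, then treated 4 days with samples in DMSO (final 0.1%; DMSO controls). 10^6 cells were mixed 1:1 with fresh PBS holding 2 mg/ml NBT and 5 μg/ml TPA, 1 h at 37°. Formazan-positive cells were counted microscopically as % NBT-positive.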

HL-60 [7] = experiment: Induction of terminal cell differentiation in human HL60 cells at 0.001 uM after 4 days by NBT reduction assay; in short: as §2
HL-60 [8] = experiment: Induction of terminal cell differentiation in human HL60 cells at 0.01 uM after 4 days by NBT reduction assay; in short: as §2
HL-60 [9] = experiment: Induction of terminal cell differentiation in human HL60 cells at 0.1 uM after 4 days by NBT reduction assay; in short: as §2
HL-60 [10] = experiment: Induction of terminal cell differentiation in human HL60 cells at 1 uM after 4 days by NBT reduction assay; in short: as §2
HL-60 [11] = experiment: Induction of terminal cell differentiation in human HL60 cells assessed as inhibition of [3H]thymidine incorporation at 0.1 uM after 4 days; parameters: scale not given: the % may be the effect or the level left
In short: (§3)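 HL-60 cells were kept in RPMI 1640 with 5% heat-inactivated calf serum and penicillin/streptomycin at 37° under 5% CO2. Log-phase cells were diluted to 1.2×10^5 cells/ml and preincubated 18 h. Samples were added in DMSO (final 0.1%; vehicle controls matched) for 4 days. Aliquots then got 0.5 μCi/ml [3H]thymidine for 16 h more, were harvested and scintillation-counted. % incorporation per 10^6 cells = sample DPM / DMSO-control DPM.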

HL-60 [12] = experiment: Induction of terminal cell differentiation in human HL60 cells assessed as inhibition of [3H]thymidine incorporation at 0.01 uM after 4 days; parameters: scale not given: the % may be the effect or the level left; in short: as §3
HL-60 [13] = experiment: Induction of terminal cell differentiation in human HL60 cells assessed as inhibition of [3H]thymidine incorporation at 0.001 uM after 4 days; parameters: scale not given: the % may be the effect or the level left; in short: as §3
HL-60 [14] = experiment: Induction of terminal cell differentiation in human HL60 cells assessed as inhibition of [3H]thymidine incorporation at 0.0001 uM after 4 days; parameters: scale not given: the % may be the effect or the level left
In short: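 After 4-day sample treatment, 100 μl of HL-60 cells pulsed with 0.5 μCi/ml [3H]thymidine (65 Ci/mmol) for 16 h. Cells harvested and counted by liquid scintillation. Incorporation per 10^6 cells given as sample DPM divided by DMSO-control DPM.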

HL-60 [15] = experiment: Induction of terminal cell differentiation in human HL60 cells assessed as inhibition of [3H]thymidine incorporation at 1 uM after 4 days; parameters: scale not given: the % may be the effect or the level left; in short: as §3
HL-60 [16] = experiment: Induction of terminal cell differentiation in human HL60 cells assessed as naphthol AS-D chloroacetate esterase activity at 1 uM after 4 days
In short: (§4)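 HL-60 cells were grown in RPMI 1640 with 5% heat-inactivated calf serum at 37°, 5% CO2. They were diluted to 1.2×10^5 cells/ml, preincubated 18 h, then exposed 4 days to DMSO-dissolved samples (final DMSO 0.1%, matched vehicle controls). Specific esterase (naphthol AS-D chloroacetate) was scored cytochemically with a commercial kit as the percentage of differentiated cells.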

HL-60 [17] = experiment: Induction of terminal cell differentiation in human HL60 cells assessed as naphthol AS-D chloroacetate esterase activity at 0.1 uM after 4 days; in short: as §4
HL-60 [18] = experiment: Induction of terminal cell differentiation in human HL60 cells assessed as naphthol AS-D chloroacetate esterase activity at 0.01 uM after 4 days; in short: as §4
HL-60 [19] = experiment: Induction of terminal cell differentiation in human HL60 cells assessed as naphthol AS-D chloroacetate esterase activity at 0.001 uM after 4 days; in short: as §4
HL-60 [20] = experiment: Induction of terminal cell differentiation in human HL60 cells assessed as naphthol AS-D chloroacetate esterase activity at 0.0001 uM after 4 days; in short: as §4
HL-60 [21] = experiment: Induction of terminal cell differentiation in human HL60 cells assessed as cell viability at 1 uM by trypan blue exclusion method; details: read-out: Activity
In short: (§5)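 HL-60 cells preincubated 18 h at 1.2×10^5 cells/ml, then exposed 4 days to samples in DMSO (final 0.1%). Viability by trypan blue exclusion: viable/(viable+dead)×100. Cell counts also taken after 4 days.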

HL-60 [22] = experiment: Induction of terminal cell differentiation in human HL60 cells assessed as cell viability at 0.1 uM by trypan blue exclusion method; details: read-out: Activity; in short: as §5
HL-60 [23] = experiment: Induction of terminal cell differentiation in human HL60 cells assessed as cell viability at 0.01 uM by trypan blue exclusion method; details: read-out: Activity; in short: as §5
HL-60 [24] = experiment: Induction of terminal cell differentiation in human HL60 cells assessed as cell viability at 0.001 uM by trypan blue exclusion method; details: read-out: Activity; in short: as §5
HL-60 [25] = experiment: Induction of terminal cell differentiation in human HL60 cells assessed as cell viability at 0.0001 uM by trypan blue exclusion method; details: read-out: Activity; in short: as §5

## C=C1/C(=C\C=C2/CCC[C@]3(C)[C@@H]([C@H](C)CCCC(C)(C)O)CC[C@@H]23)C[C@@H](O)C[C@@H]1O [CALCITRIOL]
HL-60 [1]
  Activity: 2.5%
HL-60 [2]
  Activity: 14%
HL-60 [3]
  Activity: 68%
HL-60 [4]
  Activity: 90.1%
HL-60 [5]
  Activity: 95.3%
HL-60 [6]
  Activity: 8.8%
HL-60 [7]
  Activity: 28.5%
HL-60 [8]
  Activity: 73.3%
HL-60 [9]
  Activity: 80%
HL-60 [10]
  Activity: 90.5%
HL-60 [11]
  Activity: 92%
HL-60 [12]
  Activity: 58.3%
HL-60 [13]
  Activity: 32.3%
HL-60 [14]
  Activity: 6%
HL-60 [15]
  Activity: 95.3%
HL-60 [16]
  Activity: 2%
HL-60 [17]
  Activity: 2%
HL-60 [18]
  Activity: 4%
HL-60 [19]
  Activity: 4.6%
HL-60 [20]
  Activity: 5%
HL-60 [21]
  viability at 1 µM: 92%
HL-60 [22]
  viability at 0.1 µM: 95%
HL-60 [23]
  viability at 0.01 µM: 97%
HL-60 [24]
  viability at 0.001 µM: 99%
HL-60 [25]
  viability at 0.0001 µM: 98%

From ChEMBL document CHEMBL1148054, “Chemical and bioactive constituents from Zanthoxylum simulans” (J Nat Prod, 1994)
